# Results as given in ChEMBL document CHEMBL1764979, “Nucleoside transport inhibitors: structure-activity relationships for pyrimido[5,4-d]pyrimidine derivatives that potentiate pemetrexed cytotoxicity in the presence of α1-acid glycoprotein” (J Med Chem, 2011).
# Active and inactive are the calls of the source. The calls are words filed in the database; no cut-off is given here.
# What was measured:
# [1] = Aqueous solubility of the compound; assay type: physicochemical; conditions: buffer
# [2] = Chemical stability of the compound; assay type: physicochemical
# COR-L23 [3] = assay: Potentiation of pemetrexed-induced growth inhibitory activity in human COR-L23 cells at 1 uM by SRB assay in presence of thymidine and hypoxanthine; assay type: functional; set-up: scale not given: the % may be the effect or the level left
# Summary of the method: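 COR-L23 cells in RPMI 1640 with 10% FCS were seeded at 1 × 10^3/well and allowed to attach overnight. They were then given pemetrexed 200 nM, ± TdR 1 μM and HPX 10 μM (1% DMSO), ± inhibitor 1 μM, for three doublings, then fixed and read by SRB. % reversal = (growth arrest with pemetrexed + TdR/HPX + inhibitor)/(growth arrest with pemetrexed alone) × 100. Three independent experiments.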
# COR-L23 [4] = assay: Inhibition of ENT-mediated [3H]thymidine incorporation in human COR-L23 cells at 0.1 uM by liquid scintillation counting; assay type: cell-based
# Summary of the method: (§1)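 Log-phase COR-L23 cells were seeded at 2 × 10^4/well, left overnight, PBS-washed and given serum-free medium with inhibitor. 3H-TdR was added (final 100 nM, 6.2 GBq/mmol) for 2 h at 37 °C. Cells were washed in ice-cold PBS, lysed in 0.5 M NaOH for 30 min, harvested onto glass-fibre filters with TCA/water/MeOH rinses, and scintillation counted. Mean ± SD of three independent experiments.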
# [5] = Inhibition of ENT-mediated [3H]thymidine incorporation in human COR-L23 cells by liquid scintillation counting; assay type: cell-based; conditions: COR-L23, 2 h; summary of the method: as §1
# COR-L23 [6] = assay: Inhibition of ENT-mediated [3H]thymidine incorporation in human COR-L23 cells at 1 uM by liquid scintillation counting; assay type: cell-based; summary of the method: as §1
# L1210 [7] = conditions: Mus musculus, at 1 µM
# L1210 [8] = assay: Inhibition of ENT-mediated [3H]thymidine incorporation in mouse L1210 cells at 1 uM by liquid scintillation counting; assay type: cell-based; conditions: in the assay text read “transport” for “incorporation”
# Summary of the method: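 3H-TdR transport into murine L1210 leukaemia cells with inhibitor at 1.0 μM, tested with and without AGP (5 mg/mL). Mean and SD of three independent experiments.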
SMILES,solubility [1],Stability [2],IC50 [5],Activity (COR-L23 [3]),inhibition (COR-L23 [4]),inhibition (COR-L23 [6]),inhibition (L1210 [7]),inhibition (L1210 [8])
CCOC(=O)[C@H](C)NC(=O)OC(C)CNc1nc(NCc2ccc(OC)c(OC)c2)c2nc(NCC(C)OC(=O)N[C@@H](C)C(=O)OCC)nc(NCc3ccc(OC)c(OC)c3)c2n1 (some centres undefined),Insoluble,Unstable,–,–,–,–,–,–
CCOC(=O)[C@H](C)NC(=O)OC(C)CNc1nc(NCc2ccc(OC)c(OC)c2)c2nc(NCC(C)O)nc(NCc3ccc(OC)c(OC)c3)c2n1 (some centres undefined),–,Unstable,435 nM,–,39%,68%,–,–
COc1ccc(CNc2nc(NCC(C)OC(=O)CCC(=O)O)nc3c(NCc4ccc(OC)c(OC)c4)nc(NCC(C)OC(=O)CCC(=O)O)nc23)cc1OC (centres undefined),–,–,–,–,–,–,inactive,–
COc1ccc(CNc2nc(NCC(C)OC(=O)CCC(=O)O)nc3c(NCc4ccc(OC)c(OC)c4)nc(NCC(C)O)nc23)cc1OC (centres undefined),–,–,–,–,–,–,Active,–
COc1ccc(CNc2nc(NC[C@H](C)O)nc3c(NCc4ccc(OC)c(OC)c4)nc(NC[C@H](C)O)nc23)cc1OC,–,–,31 nM,–,68%,93%,–,–
COc1ccc(CNc2nc(NCC(C)O)nc3c(NCc4ccc(OC)c(OC)c4)nc(NCC(C)O)nc23)cc1OC (centres undefined),–,Stable,26 nM,>100%,66%,90%,Active,> 90%
C=CCOc1ccc(CNc2nc(NCC(C)O)nc3c(NCc4ccc(OC)c(OC)c4)nc(NCC(C)O)nc23)cc1OC (centres undefined),–,–,14 nM,–,81%,96%,–,–
COc1ccc(CNc2nc(NCC(C)OC(=O)[C@@H](NC(=O)OC(C)(C)C)C(C)C)nc3c(NCc4ccc(OC)c(OC)c4)nc(NCC(C)OC(=O)[C@@H](NC(=O)OC(C)(C)C)C(C)C)nc23)cc1OC (some centres undefined),–,–,–,–,–,–,inactive,–
COc1ccc(CNc2nc(NCC(C)OC(=O)[C@@H](NC(=O)OC(C)(C)C)C(C)C)nc3c(NCc4ccc(OC)c(OC)c4)nc(NCC(C)O)nc23)cc1OC (some centres undefined),–,–,–,–,–,–,inactive,–
COc1ccc(CNc2nc(NCC(C)OC(=O)[C@@H](N)C(C)C)nc3c(NCc4ccc(OC)c(OC)c4)nc(NCC(C)OC(=O)[C@@H](N)C(C)C)nc23)cc1OC.Cl.Cl (some centres undefined),–,–,70 nM,>100%,59%,87%,Active,–
OCCN(CCO)c1nc(N2CCCCC2)c2nc(N(CCO)CCO)nc(N3CCCCC3)c2n1 [DIPYRIDAMOLE],–,–,15 nM,>100%,78%,96%,–,–
CCOC(=O)CNC(=O)OC(C)CNc1nc(NCc2ccc(OC)c(OC)c2)c2nc(NCC(C)OC(=O)NCC(=O)OCC)nc(NCc3ccc(OC)c(OC)c3)c2n1 (centres undefined),–,Unstable,–,–,–,–,–,> 90%
COc1ccc(CNc2nc(NCC(C)OC(=O)[C@@H](N)C(C)C)nc3c(NCc4ccc(OC)c(OC)c4)nc(NCC(C)O)nc23)cc1OC.Cl (some centres undefined),–,–,39 nM,>100%,64%,89%,–,–

# Continued, in another order:
solubility [1],Stability [2],IC50 [5],SMILES,Activity (COR-L23 [3]),inhibition (COR-L23 [4]),inhibition (COR-L23 [6]),inhibition (L1210 [7]),inhibition (L1210 [8])
–,–,44 nM,COc1ccc(CNc2nc(NCC(C)OC(=O)[C@@H](N)C(C)C)nc3c(NCc4ccc(OC)c(OC)c4)nc(NCC(C)OC(=O)Nc4ccccc4)nc23)cc1OC (some centres undefined),>100%,68%,92%,–,–
Insoluble,Unstable,–,CCOC(=O)[C@H](Cc1ccccc1)NC(=O)OC(C)CNc1nc(NCc2ccc(OC)c(OC)c2)c2nc(NCC(C)OC(=O)N[C@@H](Cc3ccccc3)C(=O)OCC)nc(NCc3ccc(OC)c(OC)c3)c2n1 (some centres undefined),–,–,–,–,–
–,–,10 nM,COc1ccc(CNc2nc(NCC(C)OC(=O)Nc3ccccc3)nc3c(NCc4ccc(OC)c(OC)c4)nc(NCC(O)CO)nc23)cc1OC (centres undefined),>100%,69%,91%,–,–
–,Unstable,59 nM,CCOC(=O)CNC(=O)OC(C)CNc1nc(NCc2ccc(OC)c(OC)c2)c2nc(NCC(C)O)nc(NCc3ccc(OC)c(OC)c3)c2n1 (centres undefined),–,85%,94%,Active,> 90%
–,–,22 nM,COc1ccc(CNc2nc(NCC(C)OC(=O)Nc3ccccc3)nc3c(NCc4ccc(OCCN5CCOCC5)c(OC)c4)nc(NCC(C)O)nc23)cc1OC (centres undefined),>100%,80%,97%,–,–
–,Stable,–,COc1ccc(NC(=O)OC(C)CNc2nc(NCc3ccc(OC)c(OC)c3)c3nc(NCC(C)OC(=O)Nc4ccc(OC)cc4)nc(NCc4ccc(OC)c(OC)c4)c3n2)cc1 (centres undefined),–,–,–,–,–
–,Stable,60 nM,COc1ccc(CNc2nc(NCC(C)OC(=O)Nc3ccc([N+](=O)[O-])cc3)nc3c(NCc4ccc(OC)c(OC)c4)nc(NCC(C)O)nc23)cc1OC (centres undefined),>100%,84%,96%,Active,Active
–,Unstable,–,CCOC(=O)[C@H](Cc1ccccc1)NC(=O)OC(C)CNc1nc(NCc2ccc(OC)c(OC)c2)c2nc(NCC(C)O)nc(NCc3ccc(OC)c(OC)c3)c2n1 (some centres undefined),–,–,–,–,–
–,Stable,–,COc1ccc(CNc2nc(NCC(C)OC(=O)Nc3ccc(C(F)(F)F)cc3)nc3c(NCc4ccc(OC)c(OC)c4)nc(NCC(C)OC(=O)Nc4ccc(C(F)(F)F)cc4)nc23)cc1OC (centres undefined),–,–,–,–,inactive
–,Stable,4 nM,COc1ccc(NC(=O)OC(C)CNc2nc(NCc3ccc(OC)c(OC)c3)c3nc(NCC(C)O)nc(NCc4ccc(OC)c(OC)c4)c3n2)cc1 (centres undefined),>100%,84%,98%,–,–
–,Stable,67 nM,COc1ccc(CNc2nc(NCC(C)OC(=O)Nc3ccc(C(F)(F)F)cc3)nc3c(NCc4ccc(OC)c(OC)c4)nc(NCC(C)O)nc23)cc1OC (centres undefined),>100%,75%,93%,Active,Active
–,Unstable,7 nM,COc1ccc(CNc2nc(NCC(C)OC(=O)Nc3ccccc3)nc3c(NCc4ccc(OC)c(OC)c4)nc(NCC(C)OC(=O)CCC(=O)O)nc23)cc1OC (centres undefined),>100%,75%,94%,–,–
–,Stable,–,COc1ccc(CNc2nc(NCC(C)OC(=O)Nc3ccccc3)nc3c(NCc4ccc(OC)c(OC)c4)nc(NCC(C)OC(=O)Nc4ccccc4)nc23)cc1OC (centres undefined),–,–,–,–,–
–,Stable,8 nM,COc1ccc(CNc2nc(NCC(C)OC(=O)Nc3ccccc3)nc3c(NCc4ccc(OC)c(OC)c4)nc(NCC(C)O)nc23)cc1OC (centres undefined),>100%,81%,97%,Active,Active
–,Unstable,7 nM,COC(=O)[C@@H](NC(=O)OC(C)CNc1nc(NCc2ccc(OC)c(OC)c2)c2nc(NCC(C)O)nc(NCc3ccc(OC)c(OC)c3)c2n1)C(C)C (some centres undefined),–,79%,95%,–,–
–,Stable,–,COc1ccc(CNc2nc(NCC(C)OC(=O)Nc3ccc([N+](=O)[O-])cc3)nc3c(NCc4ccc(OC)c(OC)c4)nc(NCC(C)OC(=O)Nc4ccc([N+](=O)[O-])cc4)nc23)cc1OC (centres undefined),–,–,–,–,inactive
–,Unstable,218 nM,COc1ccc(CNc2nc(NCC(C)OP(=O)(O)O)nc3c(NCc4ccc(OC)c(OC)c4)nc(NCC(C)OC(=O)Nc4ccccc4)nc23)cc1OC (centres undefined),–,53%,75%,–,–
